Laboratory results: ChEMBL document CHEMBL4680077, “Differentiation of skeletal osteogenic progenitor cells to osteoblasts with 3,4-diarylbenzopyran based amide derivatives: Novel osteogenic agents” (Eur J Med Chem, 2016)
Active and inactive are the calls of the source. The rule behind the calls is not given here.

Experiments:
[1] = Acute toxicity in Swiss albino mouse assessed as relative uterus weight at 300 mg/kg, po measured after 7 days (reference value: 1.63 +/- 0.71 %); format: organism-based; conditions: in vivo, 168 h, time 7 day
[2] = Initial concentration in Sprague-Dawley rat at 1 mg/kg, iv measured upto 24 hrs by LC-MS/MS analysis; format: ADME, organism-based; conditions: in vivo
[3] = AUC (0 to 24 hrs) in Sprague-Dawley rat at 1 mg/kg, po measured upto 24 hrs by LC-MS/MS analysis; format: ADME, organism-based; parameters: route oral, dose 1 mg/kg, time <=24; conditions: in vivo
How it was run: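 Female Sprague-Dawley rats (n = 4 per route), fasted overnight (12-14 h); 1 mg/kg orally in 0.25% CMC suspension, or an i.v. tail-vein bolus in DMSO-PEG400-ethanol-water (4:3:1:2). Retro-orbital blood was taken up to 24 h, and plasma was extracted with n-hexane (halofantrine IS). LC-MS/MS linear range 0.5-200 ng/mL. AUC0-24 was calculated by the linear trapezoidal rule, non-compartmental; mean ± S.D.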

[4] = Acute toxicity in Swiss albino mouse assessed as absolute spleen weight at 1000 mg/kg, po measured after 7 days (reference value: 0.17 +/- 0.03 g); format: organism-based; conditions: in vivo, 168 h, time 7 day
[5] = Acute toxicity in Swiss albino mouse assessed as absolute ovary weight at 5 mg/kg, po measured after 7 days (reference value: 0.04+/- 0.02 g); format: organism-based; conditions: in vivo, 168 h, time 7 day
[6] = Acute toxicity in Swiss albino mouse assessed as absolute kidney weight at 50 mg/kg, po measured after 7 days (reference value: 0.29 +/- 0.02 g); format: organism-based; conditions: in vivo, 168 h, time 7 day
[7] = Acute toxicity in Swiss albino mouse assessed as absolute brain weight at 1000 mg/kg, po measured after 7 days (reference value: 0.37 +/- 0.02 g); format: organism-based; conditions: in vivo, 168 h, time 7 day
Calvarial osteoblast [8] = experiment: Induction of osteoblast differentiation in mouse calvarial osteoblast assessed as increase in ERalpha expression at 1 pM incubated for 48 hrs by Western blot analysis; format: functional, cell-based
How it was run: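 Calvarial osteoblasts at 60–70% confluence were treated ± compound for 48 h, with 100 pM E2 as positive control. Lysates (30 µg protein) were resolved on 10% SDS-PAGE, transferred to PVDF and probed for ER-α and ER-β with HRP secondaries and ECL detection. Bands were quantified by densitometry normalized to β-actin.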

[9] = Acute toxicity in Swiss albino mouse assessed as lymphocyte count at 5 mg/kg, po measured after 7 days (reference value: 37.97 +/- 1.80 %); format: organism-based; conditions: in vivo, 168 h, time 7 day
[10] = Acute toxicity in Swiss albino mouse assessed as malondialdehyde level at 1000 mg/kg, po measured after 7 days (reference value: 0.14 +/- 0.01 nM/mg); format: organism-based; conditions: in vivo, 168 h, time 7 day
[11] = Acute toxicity in Swiss albino mouse assessed as WBC count per thousand/mm3 at 50 mg/kg, po measured after 7 days (reference value: 6.84 +/- 0.83 /mm3); format: organism-based; conditions: in vivo, 168 h, time 7 day
[12] = Acute toxicity in Swiss albino mouse assessed as absolute spleen weight at 5 mg/kg, po measured after 7 days (reference value: 0.17 +/- 0.03 g); format: organism-based; conditions: in vivo, 168 h, time 7 day
[13] = Acute toxicity in Swiss albino mouse assessed as relative heart weight at 5 mg/kg, po measured after 7 days (reference value: 0.51 +/- 0.02 %); format: organism-based; conditions: in vivo, 168 h, time 7 day
Mus musculus = experiment: In vivo osteogenic activity in ovariectomized BALB/c mouse assessed as decrease in serum OCN at 1 to 10 mg/kg, po via gavage administered for 30 days; format: functional, organism-based; conditions: dose 1-10 mg/kg, time 30.0 day
How it was run: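 Eight-week-old female balb/c mice were ovariectomized and dosed once daily by oral gavage at 1 or 10 mg kg-1 in vehicle (gum acacia in water) for 30 days; sham and Ovx vehicle groups served as controls. Serum CTx and osteocalcin were assayed in duplicate. n = 10 per group; mean ± SEM.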

[14] = Acute toxicity in Swiss albino mouse assessed as creatinine level at 50 mg/kg, po measured after 7 days (reference value: 0.97 +/- 0.07 mg/dL); format: organism-based; conditions: in vivo, 168 h, time 7 day
Calvarial osteoblast [15] = experiment: Induction of osteoblast differentiation in mouse calvarial osteoblast assessed as increase in OCN mRNA expression at 1 pM incubated for 48 hrs by qPCR analysis; format: functional, cell-based
How it was run: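 Calvarial osteoblasts were treated at 1 pM for 24 and 48 h. Total RNA was extracted with TRIzol, and cDNA was made from 2 µg RNA. qPCR ran 40 cycles for BMP-2, RUNX-2, OCN and collagen type 1, with normalization to GAPDH. Mean ± SEM of three independent experiments.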

[16] = Acute toxicity in Swiss albino mouse assessed as absolute spleen weight at 300 mg/kg, po measured after 7 days (reference value: 0.17 +/- 0.03 g); format: organism-based; conditions: in vivo, 168 h, time 7 day
[17] = Acute toxicity in Swiss albino mouse assessed as relative lung weight at 50 mg/kg, po measured after 7 days (reference value: 0.70 +/- 0.08 %); format: organism-based; conditions: in vivo, 168 h, time 7 day
[18] = Acute toxicity in Swiss albino mouse assessed as relative spleen weight at 5 mg/kg, po measured after 7 days (reference value: 0.73 +/- 0.14 %); format: organism-based; conditions: in vivo, 168 h, time 7 day
[19] = Acute toxicity in Swiss albino mouse assessed as creatinine level at 1000 mg/kg, po measured after 7 days (reference value: 0.97 +/- 0.07 mg/dL); format: organism-based; conditions: in vivo, 168 h, time 7 day
[20] = Acute toxicity in Swiss albino mouse assessed as relative kidney weight at 1000 mg/kg, po measured after 7 days (reference value: 1.25 +/- 0.08 %); format: organism-based; conditions: in vivo, 168 h, time 7 day
[21] = Acute toxicity in Swiss albino mouse assessed as relative lung weight at 1000 mg/kg, po measured after 7 days (reference value: 0.70 +/- 0.08 %); format: organism-based; conditions: in vivo, 168 h, time 7 day
[22] = Acute toxicity in Swiss albino mouse assessed as haemoglobin level at 1000 mg/kg, po measured after 7 days (reference value: 10.86 +/- 0.87 g/dL); format: organism-based; conditions: in vivo, 168 h, time 7 day
[23] = Acute toxicity in Swiss albino mouse assessed as neutrophil count at 1000 mg/kg, po measured after 7 days (reference value: 41.50 +/- 4.08 %); format: organism-based; conditions: in vivo, 168 h, time 7 day
[24] = Acute toxicity in Swiss albino mouse assessed as relative kidney weight at 50 mg/kg, po measured after 7 days (reference value: 1.25 +/- 0.08 %); format: organism-based; conditions: in vivo, 168 h, time 7 day
[25] = Acute toxicity in Swiss albino mouse assessed as body weight at 300 mg/kg, po measured on day 7 (reference value: 22.75 +/- 0.38 g); format: organism-based; conditions: in vivo, 168 h, time 7 day
[26] = Acute toxicity in Swiss albino mouse assessed as morbidity at 5 to 1000 mg/kg, po measured after 7 days; format: organism-based; conditions: in vivo, 168 h, dose 5-1000 mg/kg, time 7 day
How it was run: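 Acute oral toxicity per OECD guidelines 420, 423 and 425. Swiss albino mice received a single oral dose at 5, 50, 300 or 1000 mg kg1 body weight, with vehicle controls. Animals were watched for morbidity, mortality and observational changes over 7 days. Tail-vein blood was then taken for hematology and serum biochemistry. Organs were inspected at sacrifice. n = 6 per group.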

[27] = Acute toxicity in Swiss albino mouse assessed as absolute uterus weight at 300 mg/kg, po measured after 7 days (reference value: 0.27+/- 0.07 g); format: organism-based; conditions: in vivo, 168 h, time 7 day
[28] = Acute toxicity in Swiss albino mouse assessed as relative ovary weight at 1000 mg/kg, po measured after 7 days (reference value: 0.07 +/- 0.02 %); format: organism-based; conditions: in vivo, 168 h, time 7 day

CCCCN(C)C(=O)CCCCOc1ccc([C@H]2c3ccc(OC)cc3OC(C)(C)[C@@H]2c2ccccc2)cc1
Activity [1]: 1.23% | C0 at 24 h [2]: 610 ng/mL | AUC(0-t) [3]: 114 ng·h/mL | Activity [4]: 0.1 g | Activity [5]: 0.07 g | Activity [6]: 0.26 g | Activity [7]: 0.33 g | Activity (Calvarial osteoblast [8]): inactive | Activity [9]: 39.08% | Activity [10]: 0.16 nM/mg | Activity [11]: 5.69 /mm3 | Activity [12]: 0.11 g | Activity [13]: 0.48% | Activity (Mus musculus): Active | Activity [14]: 0.8 mg/dL | Activity (Calvarial osteoblast [15]): Active | Activity [16]: 0.13 g | Activity [17]: 0.84% | Activity [18]: 0.46% | Activity [19]: 0.69 mg/dL | Activity [20]: 1.44% | Activity [21]: 0.75% | Activity [22]: 11.35 g/dL | Activity [23]: 46.03% | Activity [24]: 1.09% | Activity [25]: 23.31 g | Activity [26]: Non-Toxic | Activity [27]: 0.33 g | Activity [28]: 0.05%
